Bioassay records (PubChem)
MEKK2mut PB1 HTS: MEK5 binding signal on mutant MEKK2 PB1, primary screen, biochemical, multiplex bead flow cytometry, Alexa488-MEK5; Alexa488-MEK5 binding to MEKK2 mutant; percent response, % at 10 µM; 0.35% of 290,000 active; AID 1530, 2009; in the data active = percent response above about 24%, passing the limit was not always enough
Pemphigus Ab inh: inhibitors of pemphigus antibody binding to DSG3, primary screen, biochemical, bead-based, flow cytometry, scFv-GFP | Desmoglein-3 (Homo sapiens), P32926 | DSG3-coupled beads, scFv-anti-DSG3-GFP binding; stronger effect = lower value | binding (percent of control), % at 10 µM | 0.48% of 310,000 active | AID 588358, 2011;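 active = binding more than 3 SD below its plate's average and above zero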;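 also: hits lower antibody fragment binding to DSG3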
MEKK3 PB1 HTS: modulators of MEKK3-MEK5 PB1 binding, primary screen, biochemical, wildtype MEKK3, multiplex bead flow cytometry, Alexa488-MEK5. Mitogen-activated protein kinase kinase kinase 3 (Homo sapiens), Q99759. bead-based flow cytometry, Alexa488-MEK5 binding to MEKK3; actives lie on both sides; 0 = blocked by unlabeled MEK5, 100 = vehicle. binding response (% of control), % at 10 µM. 1.4% of 290,000 active;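 active = binding response more than 3 SD above or below the average of its plate-row segment, actives on both sides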;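 also: Alexa488 bead fluorescence after subtracting the streptavidin-only scavenger bead signal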
Target sequence (Q99759 whole entry, looked up): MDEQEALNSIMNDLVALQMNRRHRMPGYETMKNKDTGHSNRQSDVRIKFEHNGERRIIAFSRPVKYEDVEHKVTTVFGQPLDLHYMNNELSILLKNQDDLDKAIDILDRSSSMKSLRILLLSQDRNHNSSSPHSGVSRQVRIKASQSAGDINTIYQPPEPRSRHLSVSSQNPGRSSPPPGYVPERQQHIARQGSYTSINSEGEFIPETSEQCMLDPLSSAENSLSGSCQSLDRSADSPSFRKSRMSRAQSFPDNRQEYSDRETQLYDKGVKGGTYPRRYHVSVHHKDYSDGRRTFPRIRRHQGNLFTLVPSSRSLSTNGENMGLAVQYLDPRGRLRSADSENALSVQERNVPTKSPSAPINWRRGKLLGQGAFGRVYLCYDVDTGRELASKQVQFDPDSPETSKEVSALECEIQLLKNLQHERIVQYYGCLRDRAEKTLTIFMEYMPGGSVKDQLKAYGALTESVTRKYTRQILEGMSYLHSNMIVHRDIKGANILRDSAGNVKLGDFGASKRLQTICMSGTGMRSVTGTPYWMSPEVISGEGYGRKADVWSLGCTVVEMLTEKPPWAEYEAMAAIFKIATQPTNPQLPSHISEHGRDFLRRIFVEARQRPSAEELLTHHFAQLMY
UBC13 polyUb: UBC13 polyubiquitin chain formation inhibitors, primary screen, biochemical, TR-FRET, uHTS; Ubiquitin-conjugating enzyme E2 N (Homo sapiens), P61088; inhibition, % at 20 µM; 0.47% of 330,000 active; AID 485273, 2010; in the data active = inhibition above about 45%, passing the limit was not always enough
Apaf-1 inh: inhibitors of human Apaf-1 apoptosome, primary screen, biochemical, DEVD-Rh110 fluorescence, uHTS. reconstituted apoptosome caspase-3 activity. inhibition, % at 20 µM. 0.71% of 330,000 active; active = inhibition of at least 40% at 20 µM;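 also: plate controls were DMSO wells for no effect and DEVD-CHO caspase inhibitor wells for full effect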
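Assay system: Apoptosome proteins | Medium: pH 7.5 Hepes buffer with CHAPS, BSA, DTT | Also added: Cytochrome c and DEVD-Rh110 substrate | Times: 30 min plus 50 min, RT | Detection: Rhodamine 110 fluorescence at Ex 480/Em 540 nm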
MEKK2 WT-MEK5: modulators of MEK5 binding to wildtype MEKK2, primary screen, biochemical, multiplex bead flow cytometry, Alexa488-MEK5 | Alexa488-MEK5 binding to MEKK2 WT; actives lie on both sides | Mitogen-activated protein kinase kinase kinase 2 (Homo sapiens), Q9Y2U5 | AID 1531, 2009 | binding response (% of control), % at 10 µM | 1.1% of 290,000 active; in the data active = binding response below about 67% or above about 130%
MEKK2wt confirm: modulators of MEK5 binding to wildtype MEKK2, confirmation, biochemical, single concentration, multiplex bead flow cytometry; AID 1892, 2009; Alexa488-MEK5 binding to MEKK2 WT; actives lie on both sides; 2.4% of 5,900 active; binding response (% of control), % at 10 µM; shares compounds with MEKK3 PB1 HTS; in the data active = binding response below about 16% or above about 210%; inactive = in between
MEKK2mut-MEK5: mutant MEKK2 PB1-MEK5 binding signal retest – biochemical, single concentration, multiplex bead flow cytometry, confirmation; shares compounds with MEKK3 PB1 HTS; percent response, % at 10 µM; 2% of 5,900 active; Alexa488-MEK5 binding to MEKK2 mutant; in the data active = percent response mostly above about 71%, no sharp cut-off; inactive = mostly below about 38%;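 also: higher means compound restores mutant binding toward wildtype level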
MEKK3-MEK5 inh: MEKK3 wild-type PB1 binding to MEK5, inhibitors, confirmation, biochemical, bead multiplex flow cytometry, single concentration, wildtype; 1.8% of 5,900 active; shares compounds with MEKK3 PB1 HTS; Alexa488-MEK5 binding to MEKK3; stronger effect = lower value; binding response (% of control), % at 10 µM;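 active = binding response below 72% of control, or above a set upper limit, though filed actives all read lower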;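 also: 100% = DMSO only wells and 0% = binding blocked by excess unlabeled MEK5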
* hit, by the source's call; / = no result given; [ ] = remark or other dose. In the library only some 3.2% were active in any assay of this set; here they are far more common.

SMILES	MEKK2mut PB1 HTS	Pemphigus Ab inh	MEKK3 PB1 HTS	UBC13 polyUb	Apaf-1 inh	MEKK2 WT-MEK5	MEKK2wt confirm	MEKK2mut-MEK5	MEKK3-MEK5 inh
CN(C(=O)Cn1nc(C(=O)O)c2ccccc2c1=O)C1CCCCC1	/	114	/	3	5	/	/	/	/
CCOc1cc(N2CCOCC2)c(OCC)cc1NC(=O)COC(=O)CCn1c(C)csc1=O	/	99	/	-7	1	/	/	/	/
C=CCn1cnc2c(nnn2-c2ccc(C)c(C)c2)c1=O	-72	99	2.0*[inhibitor]	20	-22	1.0*[inhibitor]	97	-5	101
CCCCn1c(-c2cccs2)nc2oc3ccccc3c(=O)c2c1=O	19	/	129*	-4	8	115	98	-3	98
COC(=O)N/N=C/c1cc(C)n(-c2ccccc2)c1C	-4	84	1.0*[inhibitor]	-2	-11	1.0*[inhibitor]	101	0	100
COc1cccc(CN2CCCCC2C(=O)O)c1 (stereo unspecified)	-26	92	40*[inhibitor]	-7	-5	60	98	3	98
O=C(c1cc(COc2c(F)cccc2F)on1)N1CCC(c2ccccc2F)C1 (stereo unspecified)	-1	98	103	0	24	97	/	/	/
CC(=O)N1CC2(C)CN(C(C)=O)CC(C)(C1)C2	0	98	91	5	-4	94	/	/	/
CC1=C(C)CC(C(=O)Nc2nc(-c3ccc(C)cc3C)c(C)s2)C(C(=O)O)C1 (stereo unspecified)	1	103	133*	-8	6	104	104	3	101
CC(C)N(C)CCOC(=O)C1COc2ccccc2O1 (stereo unspecified)	28	112	131*	0	-14	116	93	-13	92
CCN(CC)c1ccc(S(=O)(=O)N2CCOCC2)cc1NC(=O)CNCc1cccc(Cl)c1	/	98	/	/	/	/	/	/	/
Cc1ccc(NC(=O)Nc2ccon2)cc1Cl	-6	110	103	8	14	96	/	/	/
Cc1ccc(NC(=O)CCNS(=O)(=O)c2ccccc2)c(C(=O)c2ccccc2)c1	1	102	138*	-7	3	110	100	2	104
COc1ccc(C(CNC(=O)c2ccc(C)c(S(=O)(=O)Nc3ccccc3OC)c2)N2CCCC2)cc1 (stereo unspecified)	29*	129	112	44	29	154*	162	44	114
Cc1ccc(-n2nc(C)c3c(C)c(CCC(=O)Nc4ccc(CN5CCCC5)cc4)c(C)nc32)cc1	34	104	108	38	39	191*	177	30	106
CCO[C@H]1OC(C(=O)NCc2nc3ccccc3[nH]2)=C[C@@H](C2CC2)[C@@H]1CCCO	12	105	1.0*[inhibitor]	-1	-3	2.0*[inhibitor]	100	-2	101
CC1CCN(CCC(=O)Nc2ccc(F)c(F)c2)CC1	8	114	107	4	-14	113	/	/	/
Cc1ccc(S(=O)(=O)N2CCC(C(=O)Nc3ncccc3O)CC2)cc1	/	95	/	-5	-4	/	/	/	/
O=C1C(NS(=O)(=O)c2ccc(Br)cc2)=C(N2CCCCC2)C(=O)c2ccccc21	0	122	100	-32	36	94	/	/	/
Clc1ccccc1OCc1nnc2n1CCCCC2	-22	97	86	-1	-9	83	/	/	/
CC(/C=C/c1ccc2c(c1)OCO2)=N\NC(=O)c1ccccc1	0	103	98	1	2	97	/	/	/
CCC1C(=O)N=C(SCC(=O)Nc2ccccc2)NC1=O (stereo unspecified)	3	100	110	3	-11	104	/	/	/
COc1cccc(NC(=O)N(C)C[C@H]2OCc3cn(nn3)CCCC(=O)N([C@@H](C)CO)C[C@@H]2C)c1	/	106	/	/	/	/	/	/	/
COc1ccc(N(CC(O)Cn2c3ccccc3c3ccccc32)S(=O)(=O)c2ccccc2)cc1 (stereo unspecified)	-9	115	87	3	9	90	/	/	/
COc1ccc(C(=O)COc2ccc(F)cc2)c(O)c1	1	99	91	-8	-9	100	/	/	/
SMILES	MEKK2mut PB1 HTS	Pemphigus Ab inh	MEKK3 PB1 HTS	UBC13 polyUb	Apaf-1 inh	MEKK2 WT-MEK5	MEKK2wt confirm	MEKK2mut-MEK5	MEKK3-MEK5 inh
O=C(CN(CCc1ccccc1)Cc1ccccc1)Oc1ccccc1P(=O)(O)O	4	94	105	2	8	107	/	/	/
O=C(N/N=C/c1cccnc1)c1cccs1	28	/	130*	-1	-18	121	94	1	104
COc1cc2sc3ccc(C#CC4(O)CCCCC4)cc3c(=O)c2cc1OC	-6	101	101	14	3	91	/	/	/
CC(C)Oc1cccc(C(=O)NC(=S)Nc2ccc(N3CCN(C)CC3)cc2)c1	-37	/	24*[inhibitor]	5	20	48	144	38	110
CCCCCCCCCCn1ccc(=N)cc1	30	105	125	19	-3	148*	126	21	108
Cc1ccc2nc(Cl)c(C3CC(c4cccs4)=NN3C(=O)CCC(=O)O)cc2c1 (stereo unspecified)	-1	89	139*	-4	2	103	86	0	90
O=C(NNC(=O)C1CC2CCC1C2)c1sc2ccccc2c1Cl (stereo unspecified)	0	101	149*	7	8	108	105	3	102
COc1ccc(-c2csc(NC(=O)C3CCCCN3S(=O)(=O)c3ccccc3)n2)cc1 (stereo unspecified)	-6	124	80*[inhibitor]	-11	19	90	95	-5	95
COc1ccc(C)cc1NC(=O)CCCN1C(=O)CN(C)C1=O	/	/	/	0	-3	/	/	/	/
CC[n+]1c(/C=C(\C)OC)sc2ccccc21	-9	109	107	-7	7	90	/	/	/
COc1ccc([N+](=O)[O-])cc1NC1CCCCC1	7	105	128*	-5	16	123	99	-7	99
N#Cc1nc(-c2ccccc2)oc1NCC1CCCO1 (stereo unspecified)	0	102	147*	11	2	112	92	-8	96
